The record followed here is ChEMBL document CHEMBL4765491, “Discovery of Potent and Selective Methylenephosphonic Acid CD73 Inhibitors” (J Med Chem, 2021).

Structures are written as SMILES.

One data set addresses 5'-nucleotidase (Homo sapiens, UniProt P21589). As to the kind of experiment: Inhibition of human CD73 expressed in CHO cells incubated for 60 mins before addition of AMP and further incubated for 60 mins by colorimetric assay. Format: cell-based. The essentials: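 Thawed stable CD73-CHO cells in HEPES pH 7.4 saline buffer with 0.1% glucose, 1500 cells/well. Preincubated 60 min at 37 °C with 16-point 1:3 compound dilutions (final 100–0 or 0.1–0 μM; 10 or 2% DMSO). 25 μM AMP then added, 60 min at 37 °C/5% CO2. Supernatant phosphate measured with PiColorLock Gold. Activity normalized to DMSO and no-cell wells. IC50 from a four-parameter fit.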

Data set [1] can be described thus: Half life in Sprague-Dawley rat at 0.25 to 0.5 mg/kg, iv measured up to 24 hrs by LC-MS/MS analysis. Type of data set: ADME, organism-based. As to conditions: in vivo, dose 0.25-0.5 mg/kg. Summed up:
(§1)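 Male SD rats (0.27–0.30 kg), acclimated. Single IV bolus via femoral vein at 0.25 or 0.5 mg/kg in 31.6% DMA/36.8% ethanol/31.6% PEG. Jugular blood at predose, 5, 15, 30 min, 1, 2, 4, 6, 8, 24 h, collected into K2-EDTA; plasma spun at 4 °C, stored −80 °C until analysis.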

Data set [2] in a line: Clearance in Sprague-Dawley rat at 0.25 to 0.5 mg/kg, iv measured up to 24 hrs by LC-MS/MS analysis. Format: ADME, organism-based. The note with it: in vivo, dose 0.25-0.5 mg/kg. The essentials:
as §1

5'-nucleotidase, sequence (P21589 whole entry): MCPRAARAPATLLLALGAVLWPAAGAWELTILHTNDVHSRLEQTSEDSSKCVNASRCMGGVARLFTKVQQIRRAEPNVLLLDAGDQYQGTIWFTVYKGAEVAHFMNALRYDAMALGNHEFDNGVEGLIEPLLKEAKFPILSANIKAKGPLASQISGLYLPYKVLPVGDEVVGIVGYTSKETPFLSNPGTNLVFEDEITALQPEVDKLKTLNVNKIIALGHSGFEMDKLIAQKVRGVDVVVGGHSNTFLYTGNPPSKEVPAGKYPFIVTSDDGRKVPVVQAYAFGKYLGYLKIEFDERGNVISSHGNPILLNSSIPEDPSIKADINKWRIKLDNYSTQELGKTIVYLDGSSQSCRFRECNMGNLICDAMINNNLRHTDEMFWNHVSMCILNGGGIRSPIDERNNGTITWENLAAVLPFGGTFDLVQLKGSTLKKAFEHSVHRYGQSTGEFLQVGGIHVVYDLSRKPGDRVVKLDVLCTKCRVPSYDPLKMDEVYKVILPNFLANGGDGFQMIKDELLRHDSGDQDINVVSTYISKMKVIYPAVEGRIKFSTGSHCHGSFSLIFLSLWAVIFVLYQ

Broadly, the IC50 is the concentration that inhibits the measured activity by half. Read a high IC50 as weaker potency. The molecule `O=P(O)(O)COC[C@H]1O[C@@H](n2cnc3c(NC4CCCC4)nc(-c4ccccc4)nc32)[C@H](O)[C@@H]1O` yielded an IC50 at 5'-nucleotidase of 245 nM. In turn, `O=P(O)(O)COC[C@H]1O[C@@H](n2cnc3c(NCC4CCCC4)nc(Cl)nc32)[C@H](O)[C@@H]1O` registered a half-maximal inhibitory concentration (IC50) on 5'-nucleotidase of 124 nM. Still for that read-out and setting: the same measure for `C[C@@H](Nc1nc(Cl)nc2c1ncn2[C@@H]1O[C@H](COCP(=O)(O)O)[C@@H](O)[C@H]1O)c1ccccc1`: 156 nM. The term half-life denotes the time needed for the level to fall by half in the phase considered. A higher half-life goes with slow decline. What is called clearance is the rate of elimination divided by the concentration. In data set [1], `C[C@H](Nc1nc(Cl)nc2c1ncn2[C@@H]1O[C@H](COCP(=O)(O)O)[C@@H](O)[C@H]1O)c1ccccc1` showed a half-life of 1.2 h. The same molecule showed a clearance in data set [2] of 2.33 mL/min/kg. At 5'-nucleotidase, this molecule had an IC50 of 65 nM. In turn, `O=P(O)(O)COC[C@H]1O[C@@H](n2cnc3c(NC4CCCC4)nc(COc4ccccc4)nc32)[C@H](O)[C@@H]1O` gave a concentration for half-maximal inhibition (IC50) on 5'-nucleotidase of 13 nM. At 5'-nucleotidase, `Cc1ccccc1-c1nc(NC2CCCC2)c2ncn([C@@H]3O[C@H](COCP(=O)(O)O)[C@@H](O)[C@H]3O)c2n1` showed a concentration for half-maximal inhibition (IC50) of 3500 nM. This IC50 is about 270-fold higher than that of the molecule before.

`O=P(O)(O)COC[C@H]1O[C@@H](n2cnc3c(N[C@@H]4CCOC4)nc(Cl)nc32)[C@H](O)[C@@H]1O` registered an IC50 against 5'-nucleotidase of 84 nM. Take `O=P(O)(O)COC[C@H]1O[C@@H](n2cnc3c(NC4CCC4)nc(Cl)nc32)[C@H](O)[C@@H]1O`: the IC50 on 5'-nucleotidase turned out to be 83 nM. `O=P(O)(O)OP(=O)(O)OC[C@H]1O[C@@H](n2cnc3c(NCc4ccccc4)nc(Cl)nc32)[C@H](O)[C@@H]1O` yielded an IC50 against 5'-nucleotidase of 0.4 nM. `O=C(O)C(OC[C@H]1O[C@@H](n2cnc3c(NCc4ccccc4)nc(Cl)nc32)[C@H](O)[C@@H]1O)C(=O)O` had an IC50 at 5'-nucleotidase of 1000 nM.

On 5'-nucleotidase, `O=C(O)C(OC[C@H]1O[C@@H](n2cnc3c(NCc4ccccc4)nc(Cl)nc32)[C@H](O)[C@@H]1O)P(=O)(O)O` (stereo partly specified) yielded an IC50 of 110 nM. On the same count and under the same terms, as for `O=P(O)(O)CCCOC[C@H]1O[C@@H](n2cnc3c(NCc4ccccc4)nc(Cl)nc32)[C@H](O)[C@@H]1O`, the figure is greater than 10000 nM; as for `COCc1nc(NC2CCCC2)c2ncn([C@@H]3O[C@H](COCP(=O)(O)O)[C@@H](O)[C@H]3O)c2n1`, 118 nM.

`O=P(O)(O)COC[C@H]1O[C@@H](n2cnc3c(NCCc4ccccc4F)nc(Cl)nc32)[C@H](O)[C@@H]1O`: on 5'-nucleotidase, half-maximal inhibition (IC50) was put at 121 nM.

On 5'-nucleotidase, `CC(C)Nc1nc(Cl)nc2c1ncn2[C@@H]1O[C@H](COCP(=O)(O)O)[C@@H](O)[C@H]1O` registered an IC50 of 192 nM.

Regarding `O=P(O)(O)COC[C@H]1O[C@@H](n2cnc3c(N4CCOCC4)nc(Cl)nc32)[C@H](O)[C@@H]1O`, on 5'-nucleotidase, the IC50 stood at 148 nM.

As to `Cn1cc(CNc2nc(Cl)nc3c2ncn3[C@@H]2O[C@H](COCP(=O)(O)O)[C@@H](O)[C@H]2O)cn1`, the IC50 against 5'-nucleotidase worked out at 201 nM. The IC50 values of the last two molecules are within 1.5-fold of each other. The same measure, in the same setting: the same measure for `CN(Cc1ccccc1Cl)c1nc(Cl)nc2c1ncn2[C@@H]1O[C@H](COCP(=O)(O)O)[C@@H](O)[C@H]1O`: 46 nM. The same measure, in the same setting: the same measure for `O=P(O)(O)COC[C@H]1O[C@@H](n2cnc3c(NCc4ccccc4Cl)nc(Cl)nc32)[C@H](O)[C@@H]1O`: 46 nM. For the molecule `O=P(O)(O)COC[C@H]1O[C@@H](n2cnc3c(NC4CCCC4)nc(COC4CCNC4)nc32)[C@H](O)[C@@H]1O` (stereo partly specified), the IC50 on 5'-nucleotidase is greater than 10000 nM. For `COc1ccccc1CCNc1nc(Cl)nc2c1ncn2[C@@H]1O[C@H](COCP(=O)(O)O)[C@@H](O)[C@H]1O`, the IC50 at 5'-nucleotidase stood at 173 nM.

Regarding `O=P(O)(O)COC[C@H]1O[C@@H](n2ncc3c(NC4CCCC4)cc(Cl)nc32)[C@H](O)[C@@H]1O`, on 5'-nucleotidase, half-maximal inhibition (IC50) required 4.5 nM. On the same count and under the same terms, as for `O=P(O)(O)COC[C@H]1O[C@@H](n2cnc3c(NCc4ccccc4)nc(Cl)nc32)[C@H](O)[C@@H]1O`, the figure is 58 nM; as for `O=P(O)(O)COC[C@H]1O[C@@H](n2cnc3c(NCc4ccccn4)nc(Cl)nc32)[C@H](O)[C@@H]1O`, 382 nM. In the case of `O=P(O)(O)COC[C@H]1O[C@@H](n2cnc3c(NCCc4ccccc4)nc(Cl)nc32)[C@H](O)[C@@H]1O`, on 5'-nucleotidase, the IC50 was 105 nM. As to `C[C@H](Nc1cc(Cl)nc2c1cnn2[C@@H]1O[C@H](COCP(=O)(O)O)[C@@H](O)[C@H]1O)c1ccc(F)cc1`, in data set [1], the half-life was 4 h. In addition, in data set [2], the clearance is 0.3 mL/min/kg. In data set [1], `C[C@H](Nc1nc(Cl)nc2c1cnn2[C@@H]1O[C@H](COCP(=O)(O)O)[C@@H](O)[C@H]1O)c1ccccc1` had a half-life of 2.4 h. This molecule had a clearance in data set [2] of 0.517 mL/min/kg. `C[C@H](Nc1nc(Cl)nc2c1cnn2[C@@H]1O[C@H](COCP(=O)(O)O)[C@@H](O)[C@H]1O)c1ccc(F)cc1` showed a half-life in data set [1] of 4.5 h. For the same molecule, the clearance in data set [2] is 0.333 mL/min/kg. Consider `O=P(O)(O)COC[C@H]1O[C@@H](n2cnc3c(NC4CC4)nc(Cl)nc32)[C@H](O)[C@@H]1O`, for which the 50% inhibitory concentration (IC50) against 5'-nucleotidase was determined as 588 nM. Molecule `O=P(O)(O)COC[C@H]1O[C@@H](n2cnc3c(NC4CCCC4)cc(Cl)nc32)[C@H](O)[C@@H]1O` gave an IC50 at 5'-nucleotidase of 33 nM. Take `Cn1cnnc1CNc1nc(Cl)nc2c1ncn2[C@@H]1O[C@H](COCP(=O)(O)O)[C@@H](O)[C@H]1O`: on 5'-nucleotidase, the IC50 was found to be 3200 nM. Compared with the last molecule, the IC50 is about 97-fold higher. In turn, `O=P(O)(O)COC[C@H]1O[C@@H](n2cnc3c(N4CCCC4)nc(Cl)nc32)[C@H](O)[C@@H]1O` had a half-inhibitory concentration (IC50) against 5'-nucleotidase of 45 nM. Compared with the last molecule, the IC50 is about 71-fold lower. For the molecule `O=P(O)(O)COC[C@H]1O[C@@H](n2cnc3c(NC4CCCC4)nc(Cl)nc32)[C@H](O)[C@@H]1O`, the half-life in data set [1] is 0.97 h. Further, the clearance in data set [2] is 6.17 mL/min/kg. For the same molecule, the IC50 against 5'-nucleotidase turned out to be 26 nM. In the case of `O=P(O)(O)CCOC[C@H]1O[C@@H](n2cnc3c(NCc4ccccc4)nc(Cl)nc32)[C@H](O)[C@@H]1O`, the IC50 on 5'-nucleotidase is greater than 10000 nM.
